Common to all, as to assay type: functional
The test system of test [1] is Staphylococcus aureus. Put plainly: Antibacterial activity against Staphylococcus aureus clinical isolate after 16 to 20 hrs by two fold agar dilution method. The procedure, abridged:
(§1)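 Two-fold dilutions of test compounds and reference antibiotics made in molten Mueller-Hinton agar held at 37 °C, final range […]; drug-free medium as control. Plates spot-inoculated with culture containing 10⁴ CFU/mL of each clinical isolate, incubated at 37 °C; MIC read as lowest inhibiting concentration.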

Test [2] concerns Streptococcus pneumoniae. Put plainly: Antibacterial activity against Streptococcus pneumoniae clinical isolate after 16 to 20 hrs by two fold agar dilution method. Summed up: as §1
In test [3] the test system is Escherichia coli. Briefly: Antibacterial activity against Escherichia coli clinical isolate after 16 to 20 hrs by two fold agar dilution method. Summed up: as §1
For test [4], the system named is Streptococcus pneumoniae. Briefly: Antibacterial activity against pencillin-resistant Streptococcus pneumoniae after 16 to 20 hrs by two fold agar dilution method. The procedure, abridged: as §1
Test [5] has as its system Mycobacterium tuberculosis. Briefly: Antitubercular activity against Mycobacterium tuberculosis H37Rv after 16 to 24 hrs by microplate alamar blue assay. Summed up:
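DMSO stocks (12.8 mM) two-fold diluted in Middlebrook 7H12 medium (7H9 with casitone, palmitic acid, BSA, catalase); final concentrations 128 down to 0.5. H37Rv inoculum 2 × 10⁵ cfu/mL added, 37 °C for 7 days, then Tween 80 plus Alamar Blue, further 16–24 h. Fluorescence ex 530/em 590 nm; MIC = lowest concentration giving ≥90% fluorescence reduction versus replicate bacteria-only controls.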

This passage reports MIC results from ChEMBL document CHEMBL1944533, “Synthesis and evaluation of anti-tubercular and antibacterial activities of new 4-(2,6-dichlorobenzyloxy)phenyl thiazole, oxazole and imidazole derivatives. Part 2” (2012).

In brackets after ≈: the same amount, converted by molar mass.

For the compound `COc1ccc(C(=O)Nc2nc(-c3ccc(OCc4c(Cl)cccc4Cl)cc3)c(C(=O)O)s2)cc1`, the MIC in test [1] is over 128 µM; in test [2] it was at most 0.118 µM; in test [3], over 128 µM; in test [4], over 128 µM; in test [5], over 128 µM.

As to `CC1(C)S[C@@H]2[C@H](NC(=O)[C@H](N)c3ccccc3)C(=O)N2[C@H]1C(=O)O` [AMPICILLIN], the MIC in test [1] is 2.7 µM (≈ 0.943 µg/mL); in test [2], 0.168 µM (≈ 0.0587 µg/mL); in test [3], 10.8 µM (≈ 3.77 µg/mL); in test [4], 10.8 µM (≈ 3.77 µg/mL).

For the compound `O=C(Nc1nc(-c2ccc(OCc3c(Cl)cccc3Cl)cc2)c(C(=O)O)s1)c1ccccc1`, the MIC in test [1] was over 128 µM; in test [2], at most 0.125 µM; in test [3], over 128 µM; in test [4], over 128 µM; in test [5], over 128 µM.

Turning to `CCOC(=O)c1sc(NC(=O)c2ccc(OC)cc2)nc1-c1ccc(OCc2c(Cl)cccc2Cl)cc1`, the MIC in test [1] was over 128 µM; in test [2], at most 0.112 µM; in test [3], over 128 µM; in test [4], over 128 µM; in test [5] it was 7.6 µM (≈ 4.24 µg/mL).

Turning to `CCOC(=O)c1sc(NC(=O)c2ccccc2)nc1-c1ccc(OCc2c(Cl)cccc2Cl)cc1`, the MIC in test [1] was over 128 µM; in test [2] it was at most 0.119 µM; in test [3], over 128 µM; in test [4] it was over 128 µM; in test [5] it was 61.2 µM (≈ 32.3 µg/mL).

`NNC(=O)c1ccncc1` [ISONIAZID]: the minimum inhibitory concentration (MIC) in test [5] turned out to be 0.81 µM (≈ 0.111 µg/mL).

`CCCC(=O)Nc1nc(-c2ccc(OCc3c(Cl)cccc3Cl)cc2)c(C(=O)OCC)s1`: the MIC in test [1] is over 128 µM; in test [2], at most 0.127 µM; in test [3], over 128 µM; in test [4] it was over 128 µM; in test [5] it was 60.8 µM (≈ 30 µg/mL).

GENTAMICIN: the minimal inhibitory concentration (MIC) was 6.9 µM in test [1], 6.9 µM in test [2], 0.43 µM in test [3] and 6.9 µM in test [4].

Compound `O=[N+]([O-])c1cn2c(n1)OC[C@@H](OCc1ccc(OC(F)(F)F)cc1)C2` [PRETOMANID] had an MIC in test [5] of 0.44 µM (≈ 0.158 µg/mL).

In the case of `CCOC(=O)c1ncn(-c2ccc(OCc3c(Cl)cccc3Cl)cc2)c1NC(=O)c1ccc(Cl)cc1`, the MIC in test [5] was over 128 µM.

Consider `O=C(Nc1nc(-c2ccc(OCc3c(Cl)cccc3Cl)cc2)c(C(=O)O)s1)c1ccc(Cl)cc1`, for which the minimum inhibitory concentration (MIC) in test [1] is over 128 µM; in test [2], at most 0.117 µM; in test [3], over 128 µM; in test [4], over 128 µM; in test [5], over 128 µM.

`O=C(Nc1c(C(=O)O)ncn1-c1ccc(OCc2c(Cl)cccc2Cl)cc1)c1ccc(Cl)cc1` came in with an MIC in test [5] of over 128 µM.

With `COc1c(N2C[C@@H]3CCCN[C@@H]3C2)c(F)cc2c(=O)c(C(=O)O)cn(C3CC3)c12` [MOXIFLOXACIN], the lowest concentration to inhibit growth in test [5] (MIC) was 0.5 µM (≈ 0.201 µg/mL).

Turning to `C=CC(=O)Nc1nc(-c2ccc(OCc3c(Cl)cccc3Cl)cc2)c(C(=O)OCC)s1`, the MIC in test [1] is over 128 µM; in test [2], at most 0.131 µM; in test [3], over 128 µM; in test [4], over 128 µM; in test [5], 7.2 µM (≈ 3.44 µg/mL).

Consider `CCCC(=O)Nc1nc(-c2ccc(OCc3c(Cl)cccc3Cl)cc2)c(C(=O)O)s1`, for which the MIC in test [1] was over 128 µM; in test [2], at most 0.134 µM; in test [3], over 128 µM; in test [4] it was over 128 µM; in test [5] it was over 128 µM.

`O=C(Nc1oc(-c2ccc(OCc3c(Cl)cccc3Cl)cc2)nc1C(=O)O)c1ccc(Cl)cc1` gave an MIC in test [5] of over 128 µM.

With `CCOC(=O)c1sc(NC(=O)c2ccc(Cl)cc2)nc1-c1ccc(OCc2c(Cl)cccc2Cl)cc1`, the MIC was over 128 µM in test [1]; 7.12 µM (≈ 4 µg/mL) in test [2]; over 128 µM in test [3]; over 128 µM in test [4]; 1 µM (≈ 0.562 µg/mL) in test [5].

Consider `CCOC(=O)c1sc(NC(=O)c2ccc(Cl)cc2Cl)nc1-c1ccc(OCc2c(Cl)cccc2Cl)cc1`, for which the minimum inhibitory concentration (MIC) in test [1] was over 128 µM; in test [2], over 128 µM; in test [3], over 128 µM; in test [4], over 128 µM; in test [5] it was 25.4 µM (≈ 15.1 µg/mL).

In test [5], `CCOC(=O)c1nc(-c2ccc(OCc3c(Cl)cccc3Cl)cc2)oc1NC(=O)c1ccc(Cl)cc1` displayed an MIC of over 128 µM.

Take `O=C(Nc1nc(-c2ccc(OCc3c(Cl)cccc3Cl)cc2)c(C(=O)O)s1)c1ccc(Cl)cc1Cl`: the minimum inhibitory concentration (MIC) is over 128 µM in test [1]; over 128 µM in test [2]; over 128 µM in test [3]; over 128 µM in test [4]; 45.5 µM (≈ 25.9 µg/mL) in test [5].
